Reference: ChEMBL document CHEMBL4477197, “Antitumor Activity of Spicatoside A by Modulation of Autophagy and Apoptosis in Human Colorectal Cancer Cells” (J Nat Prod, 2016)
Activity calls are given as the source filed them. The calls are words filed in the database; no cut-off is given here.

Experiments:
HCT-116 [1] = assay: Induction of autophagy in human HCT116 cells assessed as accumulation of LC3-2 after 24 hrs by Western blot analysis; assay type: functional, cell-based
Outline: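 HCT116 cells were cultured 24 h with the indicated concentrations. Lysates were made in SDS buffer with NaF and orthovanadate and quantified by BCA; 10–30 μg protein was separated by 6–15% SDS-PAGE and transferred to PVDF. After 5% BSA blocking, blots were probed for LC3-II, beclin 1, p62, LAMP1 and cathepsin D, with ECL detection.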

HCT-116 [2] = assay: Induction of apoptosis in human HCT116 cells assessed as PARP cleavage at 30 uM upto 48 hrs by Western blot analysis; assay type: functional, cell-based
Outline: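 Time course: HCT116 cells were exposed to 30 μM compound for 6, 12, 24, 36 and 48 h. LC3-II, beclin 1, cleaved caspase-8 and cleaved PARP were measured by Western blot (SDS-PAGE, PVDF, ECL) with β-actin as internal standard.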

HCT-116 [3] = assay: Induction of apoptosis in human HCT116 cells assessed as downregulation of Bcl-2 levels at 10 to 30 uM after 48 hrs by Western blot analysis; assay type: functional, cell-based
[4] = Toxicity in BALB/c-nu mouse xenografted with human HCT116 cells assessed as change in body weight at 2.5 to 5 mg/kg, ip administered three times per week for 28 days measured during compound dosing relative to control; assay type: organism-based; settings: in vivo, 672 h
Outline: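 Nude mice carried subcutaneous flank HCT116 implants (2 × 10^6 cells in 200 μL medium). At about 200 mm3 they were randomised into groups of five. Compound at 2.5 or 5 mg/kg in saline with 0.5% Tween 80 was given ip three times weekly for 4 weeks; controls received vehicle. Body weight was monitored throughout for toxicity.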

HCT-116 [5] = assay: Induction of apoptosis in human HCT116 cells at 10 uM after 48 hrs by Annexin V-FITC/propidium iodide staining based flow cytometry; assay type: functional
Outline: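 HCT116 cells were treated 48 h, then resuspended in binding buffer at 1 × 10^6 cells/mL. They were stained with annexin V-FITC and PI for 20 min at room temperature in the dark, diluted and analyzed immediately by flow cytometry for annexin V-positive cells. n = 3.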

HCT-116 [6] = assay: Cell cycle arrest in human HCT116 cells assessed as accumulation at subG1 phase at 30 uM after 48 hrs by propidium iodide staining based flow cytometry; assay type: functional
HCT-116 [7] = assay: Induction of autophagy in human HCT116 cells assessed as accumulation of LC3-2 at 30 uM after 24 hrs in presence of autophagy inhibitor 3-MA by Western blot analysis; assay type: functional, cell-based
Outline: (§1)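 HCT116 cells were pretreated 1 h with 2 mM 3-MA, then given 30 μM compound for a further 24 h. Whole-cell lysates were immunoblotted for LC3-II and cleaved PARP, with β-actin as loading standard and ECL detection. Blots are representative of three separate determinations.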

HCT-116 [8] = assay: Induction of apoptosis in human HCT116 cells assessed as activation of caspase 9 at 10 to 30 uM after 48 hrs by Western blot analysis; assay type: functional, cell-based
Outline: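 HCT116 cells were treated with the indicated concentrations for 48 h. Lysates were prepared in SDS sample buffer and 10–30 μg protein was separated by SDS-PAGE, blotted to PVDF and blocked in 5% BSA. Cleaved caspase-8, -9, -3 and PARP were detected by ECL.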

HCT-116 [9] = assay: Induction of beclin 1 cleavage in human HCT116 cells at 30 uM after 48 hrs in presence of caspase-8 inhibitor z-IETD-FMK by Western blot analysis; assay type: functional, cell-based
Outline: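 HCT116 cells were cultured 48 h with 30 μM compound, with or without 20 μM z-IETD-FMK. Lysates were made in SDS loading buffer and 10–30 μg protein was resolved by 6–15% SDS-PAGE and transferred to PVDF. Blots were probed for cleaved caspase-8, beclin 1, cleaved beclin 1 and LC3-II, and detected by ECL.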

HCT-116 [10] = assay: Induction of apoptosis in human HCT116 cells assessed as PARP cleavage at 30 uM after 24 hrs in presence of autophagy inhibitor 3-MA by Western blot analysis; assay type: functional, cell-based; outline: as §1
HCT-116 [11] = assay: Induction of autophagy in human HCT116 cells assessed as formation of acidic vesicular organelles at 20 uM after 24 hrs by acridine orange staining based assay relative to control; assay type: functional, cell-based
Outline: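 Cells were seeded at 1 × 10^5/well, grown 24 h, then treated 24 h with 20 μM compound, 2.5 nM bafilomycin A1, or both. They were stained with acridine orange (2 μg/mL) for 15 min and washed in DPBS. AO-positive cells were quantified by high-content imaging and expressed as an index versus vehicle. Triplicates.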

HCT-116 [12] = assay: Antitumor activity against human HCT116 cells xenografted in BALB/c-nu mouse assessed as inhibition of tumor volume at 5 mg/kg, ip administered three times per week for 28 days measured every 3 to 4 days of dosing relative to control; assay type: functional; settings: HCT-116, ip
Outline: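 HCT116 cells (2 × 106 in 200 μL medium) injected subcutaneously into the right flank of nude mice; at ~200 mm3, mice randomized into groups of five. Compound at 2.5 or 5 mg/kg, dissolved in normal saline with 0.5% Tween 80, given ip three times weekly for 28 days; vehicle controls got equal volume. Tumor volume measured by caliper every 3–4 days.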

HCT-116 [13] = assay: Antitumor activity against human HCT116 cells xenografted in BALB/c-nu mouse assessed as inhibition of tumor weight at 2.5 mg/kg, ip administered three times per week for 28 days measured post dosing relative to control; assay type: functional; settings: HCT-116, ip, 672 h
Outline: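 Nude mice bearing subcutaneous HCT116 flank tumors (2 × 10^6 cells) were randomized at ~200 mm3, five per group. Dosing was 2.5 or 5 mg/kg ip in saline/0.5% Tween 80, three times weekly for 28 days, with vehicle controls. Tumors were excised on day 28 and weighed; inhibition was expressed against the vehicle group.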

[14] = target: c-Jun N-terminal kinase, JNK (Homo sapiens) (UniProt P45983+P53779+P45984); assay: Activation of JNK in human HCT116 cells after 24 hrs by Western blot analysis; assay type: cell-based
[15] = Inhibition of PI3K/Akt/mTOR in human HCT116 cells assessed as upregulation of PTEN at 10 to 30 uM after 24 hrs by Western blot analysis; assay type: cell-based
Outline: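 HCT116 cells (RPMI 1640, 10% FBS, 37 °C, 5% CO2) exposed to the compound for 24 h, then lysed in 2× SDS sample buffer with NaF and orthovanadate and boiled. BCA-normalised protein (10−30 μg) run on 6−15% SDS-PAGE and blotted to PVDF. Blocked in 5% BSA/PBS-Tween, probed for PI3K, PTEN, Akt and mTOR, and detected by ECL. Blots are representative of three determinations.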

[16] = target: MAP kinase p38 (Homo sapiens) (UniProt O15264+Q15759+Q16539+P53778); assay: Induction of p38 phosphorylation in human HCT116 cells after 24 hrs by Western blot analysis; assay type: cell-based
[17] = target: Mitogen-activated protein kinase; ERK1/ERK2 (Homo sapiens) (UniProt P27361+P28482); assay: Inhibition of ERK1/2 phosphorylation in human HCT116 cells after 24 hrs by Western blot analysis; assay type: cell-based
Sequence of Mitogen-activated protein kinase; ERK1/ERK2 (Homo sapiens) (P27361 whole entry, looked up): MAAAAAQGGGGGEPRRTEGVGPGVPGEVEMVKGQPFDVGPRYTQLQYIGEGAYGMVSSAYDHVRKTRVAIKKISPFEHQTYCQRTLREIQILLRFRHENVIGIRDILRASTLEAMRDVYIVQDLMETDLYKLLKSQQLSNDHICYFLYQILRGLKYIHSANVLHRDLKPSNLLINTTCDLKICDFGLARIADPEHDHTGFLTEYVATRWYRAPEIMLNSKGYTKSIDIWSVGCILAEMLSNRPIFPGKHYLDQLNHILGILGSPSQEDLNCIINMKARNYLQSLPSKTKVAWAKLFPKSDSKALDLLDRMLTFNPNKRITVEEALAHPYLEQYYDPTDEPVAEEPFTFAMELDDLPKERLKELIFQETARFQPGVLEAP
Sequence of Mitogen-activated protein kinase; ERK1/ERK2 (Homo sapiens) (P28482 whole entry, looked up): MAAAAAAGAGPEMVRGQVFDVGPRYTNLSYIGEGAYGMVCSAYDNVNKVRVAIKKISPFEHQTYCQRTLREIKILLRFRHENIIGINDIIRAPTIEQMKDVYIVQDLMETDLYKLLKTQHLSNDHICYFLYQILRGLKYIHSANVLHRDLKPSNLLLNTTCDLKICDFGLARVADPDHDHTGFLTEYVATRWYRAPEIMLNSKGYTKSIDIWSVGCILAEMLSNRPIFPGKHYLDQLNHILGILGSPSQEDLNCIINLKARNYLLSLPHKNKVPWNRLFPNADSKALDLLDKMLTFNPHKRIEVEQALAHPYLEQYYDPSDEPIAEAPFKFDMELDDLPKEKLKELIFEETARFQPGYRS

For C[C@H]1CC[C@@]2(OC1)O[C@H]1C[C@H]3[C@@H]4CC=C5C[C@@H](O)C[C@@H](O[C@@H]6O[C@H](C)[C@H](O)[C@H](O[C@@H]7OC[C@@H](O)[C@H](O)[C@H]7O)[C@H]6O[C@@H]6O[C@H](CO)[C@@H](O)[C@H](O)[C@H]6O)[C@]5(C)[C@H]4CC[C@]3(C)[C@H]1[C@@H]2C, the Activity (HCT-116 [1]) was “Dose-dependent effect”, the Activity (HCT-116 [2]) was “Active” and the Activity (HCT-116 [3]) was “Active”. For the same compound, the Activity [4] was “Non-Toxic”, the Activity (HCT-116 [5]) was 13.42% and the Activity (HCT-116 [6]) was 45.37%. For the same compound, the Activity (HCT-116 [7]) was “inactive”, the Activity (HCT-116 [8]) was “Active” and the Activity (HCT-116 [9]) was “inactive”. For the same compound, the Activity (HCT-116 [10]) was “Active”, the Activity (HCT-116 [11]) was “Active” and the inhibition in vivo at 5 mg/kg (HCT-116 [12]) was 57.5%. The inhibition in vivo at 2.5 mg/kg (HCT-116 [13]) was 43%, the Activity [14] was “inactive” and the inhibition [15] was “Active”. The Activity [16] was “Dose-dependent effect” and the inhibition [17] was “Dose-dependent effect”.
